Experimental data pooled from the literature.
Target: D(2) dopamine receptor (DRD2, Homo sapiens, UniProt P14416)
Tested at: 10 µM

SMILES | effect on | mode | technique | inhibition
C[C@H](NC(=O)Nc1cc2[nH]ncc2c(CO)n1)c1ccccn1 | cell-free assay | – | – | 17.7%
Cc1ncccc1OC[C@H]1CN(CCN2CCc3ccccc32)CCO1 | ligand displacement | – | radioligand | 26.5%
O=C1NC(c2ccccn2)Sc2ccccc21 (centres unmarked) | ligand displacement | – | – | -3.91%
CCN(CC)c1ccc(C2Nc3ccc(C(=O)c4ccccc4)cc3NC3=C2C(=O)CC(C)(C)C3)cc1 (centres unmarked) | ligand displacement | – | radioligand | 99%
c1ccc(OC[C@@H]2CN(CCN3CCc4ccccc43)CCO2)cc1 | ligand displacement | – | radioligand | 92.8%
COc1cccc(N2CCN(C3CC(=O)N(c4cccc(OC)c4)C3=O)CC2)c1 (centres unmarked) | enzyme activity | inhibitor | – | 8.6%
CCC(F)(F)c1cc(N2CCC(S(C)(=O)=O)CC2)nc2sc(C(N)=O)c(N)c12 | ligand displacement | – | – | 69.8%
Clc1cccc(OC[C@@H]2CN(CCN3CCc4ccccc43)CCO2)c1 | ligand displacement | – | radioligand | 62.7%
Cc1ccccc1OCC(O)CN1CCN(CC(O)COc2ccccc2C)CC1 (centres unmarked) | enzyme activity | inhibitor | – | 19.5%
CN(C)c1ncnc(-c2ccc3nc(Nc4cc(CN5CCN(C(=O)CC(F)(F)F)CC5)ccn4)[nH]c3c2)c1Cl | ligand displacement | – | – | 10.6%
Cc1ccnc(C)c1OC[C@H]1CN(CCN2CCc3ccccc32)CCO1 | ligand displacement | – | radioligand | 6.1%
Cc1c(C(=O)O)cc(-c2ccc(C3CCNCC3)cc2)c2ccc(-c3ccc(C(F)(F)F)cc3)cc12 | cell-free assay | – | – | -14.4%
O=c1oc2cc(OCC(O)CN3CCN(c4ccc(F)cc4)CC3)ccc2c2c1CCC2 (centres unmarked) | enzyme activity | inhibitor | – | 40.8%
COc1cccc(OC[C@@H]2CN(CC(=O)N3CCc4ccccc43)CCO2)c1 | ligand displacement | – | radioligand | 9.5%
O=C1C2CCCN2C(=O)N1CCCCN1CCN(c2ccccc2)CC1 (centres unmarked) | enzyme activity | inhibitor | – | 48.3%
CCCNc1nc2ccccc2n1Cc1ccc(Cl)cc1 | ligand displacement | – | – | 1.09%
CCn1c2ccccc2c2cc(CNCCCN3CCOCC3)ccc21 | enzyme activity | inhibitor | – | 21.9%
O=C(c1ccc(F)cc1)N1CC(COc2ccc(Br)cc2)(C(=O)O)C1 | cell-free assay | – | – | -29.4%
Cc1ccccc1N1CCN(CC(O)COc2ccc(C(=O)c3ccccc3)cc2)CC1 (centres unmarked) | enzyme activity | inhibitor | – | 49.2%
O=C(CN1CCO[C@H](COc2cccc(Cl)c2)C1)N1CCc2ccccc21 | ligand displacement | – | radioligand | 15.1%
